Here are results for 15 compounds from ChEMBL document CHEMBL1140906, “Examination of the biological role of the alpha(2-->6)-linked sialic acid in gangliosides binding to the myelin-associated glycoprotein (MAG)” (J Med Chem, 2009).

In the first experiment the target is T1, Myelin-associated glycoprotein (Homo sapiens, UniProt P20916).
T1 sequence (P20916 whole entry): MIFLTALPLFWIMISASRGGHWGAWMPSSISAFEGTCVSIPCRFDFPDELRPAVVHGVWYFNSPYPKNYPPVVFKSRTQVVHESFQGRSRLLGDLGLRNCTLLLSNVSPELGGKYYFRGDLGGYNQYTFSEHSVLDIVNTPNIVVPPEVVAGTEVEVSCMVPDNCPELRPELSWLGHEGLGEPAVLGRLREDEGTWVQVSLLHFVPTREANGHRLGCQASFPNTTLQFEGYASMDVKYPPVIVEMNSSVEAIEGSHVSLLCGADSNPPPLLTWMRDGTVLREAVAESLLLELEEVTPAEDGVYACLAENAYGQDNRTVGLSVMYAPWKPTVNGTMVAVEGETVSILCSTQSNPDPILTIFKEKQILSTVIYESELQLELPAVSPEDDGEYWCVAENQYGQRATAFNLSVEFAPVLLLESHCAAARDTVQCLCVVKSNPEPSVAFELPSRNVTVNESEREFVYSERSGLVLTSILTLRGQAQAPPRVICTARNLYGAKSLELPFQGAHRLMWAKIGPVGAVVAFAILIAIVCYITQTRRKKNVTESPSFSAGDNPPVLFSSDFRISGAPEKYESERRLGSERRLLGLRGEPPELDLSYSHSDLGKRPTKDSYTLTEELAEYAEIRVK
As to the kind of experiment: Binding affinity to human IgG Fc-domain tagged MAG N-terminal domain expressed in CHO cells by surface plasmon resonance. The method in brief: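 Fc-MAGd1-3 (three N-terminal MAG domains fused to human IgG Fc, CHO-expressed, protein A-purified) captured on an immobilized anti-human IgG Fc antibody on CM5 chip; reference surface prepared in parallel.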
As for `CC(=O)N[C@H]1[C@H]([C@@H](O)[C@H](O)CNC(=O)c2ccccc2)O[C@@](O[C@H]2[C@@H](O)[C@@H](CO)O[C@@H](O[C@H]3[C@@H](O)[C@@H](CO)O[C@@H](OCC[Si](C)(C)C)[C@@H]3O)[C@@H]2O)(C(=O)O)C[C@@H]1O`, the Kd (commonly a measure of binding affinity in units of concentration) was 32.6 µM.
The compound `CC(=O)N[C@H]1[C@H]([C@@H](O)[C@H](O)CNC(=O)c2ccc(Cl)cc2)O[C@@](O[C@H]2[C@@H](O)[C@@H](CO)O[C@@H](O[C@@H]3CCO[C@H](COCc4ccc(-c5ccccc5)cc4)[C@@H]3O)[C@@H]2O)(C(=O)O)C[C@@H]1O` gave a Kd of 2.83 µM.
Still for that read-out and setting: as for `CC(=O)N[C@H]1[C@H]([C@@H](O)[C@H](O)CNC(=O)c2ccccc2)O[C@@](O[C@H]2[C@@H](O)[C@@H](CO)O[C@@H](O[C@@H]3CCO[C@H](COCc4ccc(-c5ccccc5)cc4)[C@@H]3O)[C@@H]2O)(C(=O)O)C[C@@H]1O`, the figure is 5 µM.

A further experiment has as its target T2, Myelin-associated glycoprotein (Homo sapiens) (UniProt P20916).
T2 sequence (whole entry): T1 sequence (P20916 whole entry)
The experiment in a line: Inhibition of human IgG Fc-domain tagged MAG N-terminal domain expressed in CHO cells assessed as relative inhibition potency by hapten inhibition assay relative to (2R,4S,5R,6R)-5-acetamido-2-(((2R,3R,4R,5R,6R)-5-acetamido-4-((2R,3R,4S,5S,6R)-4-((2S,4S,5R)-5-acetamido-2-carboxy-4-hydroxy-6-((1S,2S)-1,2,3-trihydroxypropyl)tetrahydro-2H-pyran-2-yloxy)-3,5-dihydroxy-6-(hydroxymethyl)tetrahydro-2H-pyran-2-yloxy)-3-hydroxy-6-(2-(trimethylsilyl)ethoxy)tetrahydro-2H-pyran-2-yl)methoxy)-4-hydroxy-6-((1S,2R)-1,2,3-trihydroxypropyl)tetrahydro-2H-pyran-2-carboxylic acid. Format: cell-based. The method in brief: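 Hapten inhibition: oligosaccharide added to wells with immobilized Neu5Ac, then Fc-MAGd1-3 precomplexed with alkaline phosphatase-labelled anti-Fc antibody; overnight at 4 °C, washed, bound MAG read by initial rate of fluorescein release from fluorescein diphosphate. IC50 from at least eight concentrations, at least three independent titrations; rIP calculated against the reference compound included in each test.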
With `CC(=O)N[C@H]1[C@H]([C@@H](O)[C@H](O)CO)O[C@@](O[C@H]2[C@@H](O)[C@@H](CO)O[C@@H](O[C@H]3[C@@H](O)[C@@H](CO)O[C@@H](OCC[Si](C)(C)C)[C@@H]3O)[C@@H]2O)(C(=O)O)C[C@@H]1O`, the Ratio IC50 was 0.3.
The same measure, in the same setting: then `CC(=O)N[C@H]1[C@H]([C@@H](O)[C@H](O)CNC(=O)c2ccccc2)O[C@@](O[C@H]2[C@@H](O)[C@@H](CO)O[C@@H](O[C@H]3[C@@H](O)[C@@H](CO)O[C@@H](OCC[Si](C)(C)C)[C@@H]3O)[C@@H]2O)(C(=O)O)C[C@@H]1O`, with 61.5; and `CC(=O)N[C@H]1[C@H](OCC[Si](C)(C)C)O[C@H](CO[C@@H](C)C(=O)O)[C@H](O)[C@@H]1O[C@@H]1O[C@H](CO)[C@H](O)[C@H](O[C@]2(C(=O)O)C[C@H](O)[C@@H](NC(C)=O)[C@H]([C@@H](O)[C@H](O)CO)O2)[C@H]1O`, with 0.31.
The same measure, in the same setting: then `CC(=O)N[C@H]1[C@H]([C@@H](O)[C@H](O)CO)O[C@@](O[C@H]2[C@@H](O)[C@@H](CO)O[C@@H](O[C@@H]3CCO[C@H](CO[C@@H](C)C(=O)O)[C@@H]3O)[C@@H]2O)(C(=O)O)C[C@@H]1O`, with 1.24; and `CC(=O)N[C@H]1[C@H]([C@@H](O)[C@H](O)CO)O[C@@](O[C@H]2[C@@H](O)[C@@H](CO)O[C@@H](O[C@@H]3CCO[C@H](CO[C@@H](Cc4ccccc4)C(=O)O)[C@@H]3O)[C@@H]2O)(C(=O)O)C[C@@H]1O`, with 0.4.
The same measure, in the same setting: then `CC(=O)N[C@H]1[C@H]([C@@H](O)[C@H](O)CO)O[C@@](O[C@H]2[C@@H](O)[C@@H](CO)O[C@@H](O[C@@H]3CCO[C@H](COCc4ccccc4)[C@@H]3O)[C@@H]2O)(C(=O)O)C[C@@H]1O`, with 0.59.
For `CC(=O)N[C@H]1[C@H]([C@@H](O)[C@H](O)CO)O[C@@](O[C@H]2[C@@H](O)[C@@H](CO)O[C@@H](O[C@@H]3CCO[C@H](COCc4ccc(-c5ccccc5)cc4)[C@@H]3O)[C@@H]2O)(C(=O)O)C[C@@H]1O`, the Ratio IC50 was 1.25.
With `CC(=O)N[C@H]1[C@H](OCC[Si](C)(C)C)O[C@H](CO[C@H](C)C(=O)O)[C@H](O)[C@@H]1O[C@@H]1O[C@H](CO)[C@H](O)[C@H](O[C@]2(C(=O)O)C[C@H](O)[C@@H](NC(C)=O)[C@H]([C@@H](O)[C@H](O)CO)O2)[C@H]1O`, the Ratio IC50 was 0.17.
Same read-out and setting: as for `CC(=O)N[C@H]1[C@H]([C@@H](O)[C@H](O)CO)O[C@@](O[C@H]2[C@@H](O)[C@@H](CO)O[C@@H](O[C@@H]3CCO[C@H](CO[C@H](C)C(=O)O)[C@@H]3O)[C@@H]2O)(C(=O)O)C[C@@H]1O`, the figure is 0.98; as for `CC(=O)N[C@H]1[C@H]([C@@H](O)[C@H](O)CO)O[C@@](OC[C@H]2O[C@@H](OCC[Si](C)(C)C)[C@H](O)[C@@H](O[C@@H]3O[C@H](CO)[C@H](O)[C@H](O[C@]4(C(=O)O)C[C@H](O)[C@@H](NC(C)=O)[C@H]([C@@H](O)[C@H](O)CO)O4)[C@H]3O)[C@H]2O)(C(=O)O)C[C@@H]1O`, 0.3.
Same read-out and setting: then `CC(=O)N[C@H]1[C@H]([C@@H](O)[C@H](O)CNC(=O)c2ccc(Cl)cc2)O[C@@](O[C@H]2[C@@H](O)[C@@H](CO)O[C@@H](O[C@@H]3CCO[C@H](COCc4ccc(-c5ccccc5)cc4)[C@@H]3O)[C@@H]2O)(C(=O)O)C[C@@H]1O`, with 377; and `CC(=O)N[C@H]1[C@H]([C@@H](O)[C@H](O)CO)O[C@@](O[C@H]2[C@@H](O)[C@@H](CO)O[C@@H](O[C@@H]3CCO[C@H](CO)[C@@H]3O)[C@@H]2O)(C(=O)O)C[C@@H]1O`, with 0.76.
The same measure, in the same setting: then `CC(=O)N[C@H]1[C@H](OCC[Si](C)(C)C)O[C@H](CO)[C@H](O)[C@@H]1O[C@@H]1O[C@H](CO)[C@H](O)[C@H](O[C@]2(C(=O)O)C[C@H](O)[C@@H](NC(C)=O)[C@H]([C@@H](O)[C@H](O)CO)O2)[C@H]1O`, with 0.26; and `CC(=O)N[C@H]1[C@H]([C@@H](O)[C@H](O)CNC(=O)c2ccccc2)O[C@@](O[C@H]2[C@@H](O)[C@@H](CO)O[C@@H](O[C@@H]3CCO[C@H](COCc4ccc(-c5ccccc5)cc4)[C@@H]3O)[C@@H]2O)(C(=O)O)C[C@@H]1O`, with 314.
Consider `CC(=O)N[C@H]1[C@H](OCC[Si](C)(C)C)O[C@H](CO[C@@H](Cc2ccccc2)C(=O)O)[C@H](O)[C@@H]1O[C@@H]1O[C@H](CO)[C@H](O)[C@H](O[C@]2(C(=O)O)C[C@H](O)[C@@H](NC(C)=O)[C@H]([C@@H](O)[C@H](O)CO)O2)[C@H]1O`, for which the Ratio IC50 amounted to 0.4.
